GalR3 antagonist: antagonists of human GalR3 | O60755 | HEK293 GalR3-CNG cAMP membrane potential fluorescence; galR3 body fused to GalR1 C-terminus | inhibition, % at 3 µM | 0.44% of 360,000 active;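 active = inhibition above the screen-wide average plus 3 SD, cut at about 13% in these data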;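 note: forskolin and galanin both at EC90 stimulate the cells; cAMP rise reported by CNG channel membrane potential dye signal; 0% = forskolin plus galanin with DMSO and 100% = forskolin alone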
OX1R antag-1: antagonists of human orexin 1 receptor (OX1R); OX1R-expressing cells, FRET antagonist read-out; inhibition, % at 6.6 µM; 1.8% of 330,000 active; AID 485270; in the data active = inhibition mostly above about 38%, no sharp cut-off; inactive = mostly below about 40%;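 note: 0% = agonist challenge alone and 100% = reference antagonist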
Target sequence (O43613 whole entry, looked up): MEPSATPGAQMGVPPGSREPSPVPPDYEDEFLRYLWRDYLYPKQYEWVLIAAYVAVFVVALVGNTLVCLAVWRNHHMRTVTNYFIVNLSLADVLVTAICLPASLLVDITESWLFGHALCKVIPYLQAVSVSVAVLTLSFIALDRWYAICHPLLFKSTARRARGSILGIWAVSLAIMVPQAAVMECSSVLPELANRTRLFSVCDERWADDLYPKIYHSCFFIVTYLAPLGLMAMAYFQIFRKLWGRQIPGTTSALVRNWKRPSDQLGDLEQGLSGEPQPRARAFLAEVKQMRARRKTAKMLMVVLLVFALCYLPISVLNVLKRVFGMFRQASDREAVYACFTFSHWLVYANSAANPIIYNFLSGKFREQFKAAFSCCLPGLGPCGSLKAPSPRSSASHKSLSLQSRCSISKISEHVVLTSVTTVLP
GPR7 antag: antagonists of human GPR7 (neuropeptides B/W receptor 1) | 1.1% of 290,000 active | P48145 | GPR7-expressing cells, fluorescence antagonist assay | AID 1861 | inhibition, % at 4.4 µM; in the data active = inhibition above about 16%, passing the limit was not always enough;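 note: cells stimulated with the agonist NPW; 0% = agonist with vehicle and 100% = vehicle without agonist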
OX1R antag-2: human HCRTR1 antagonism; CHO/OX1R cells, Fluo-8 calcium fluorescence, orexin A; inhibition, % at 5 µM; O43613; AID 434989; 0.43% of 330,000 active;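 active = inhibition above its plate's threshold, mean inhibition of all tested compounds on the plate plus 3 SD, cut at about 37% in these data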;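 note: 0% = orexin A challenge wells and 100% = SB-334867-A antagonist wells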
CHO parental Ca: counter-screen for OX1R antagonists: effect in parental CHO cells; parental CHO-K1, ATP-induced calcium, Fluo-8 fluorescence; inhibition, % at 5.6 µM; 0.63% of 330,000 active; AID 463079;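 active = inhibition above that plate's mean sample inhibition plus 3 SD, cut at about 26% in these data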;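 note: 0% = ATP-challenged DMSO wells and 100% = DMSO wells without ATP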
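Test system: untransfected parental CHO cell line. Compound: one dose, 5.6 µM nominal. Detection: intracellular calcium via Fluo-8 no-wash fluorescent dye. Measure: % inhibition. Benchmarks: ATP-challenged DMSO wells low, unchallenged DMSO wells high.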
GalR3 antag conf: GalR3 (human) antagonism, confirmation; inhibition, % at 3 µM; 59% of 1,600 active; AID 652245; shares compounds with GalR3 antagonist; HEK293 GalR3 CNG cAMP biosensor, membrane potential fluorescence; galR3 fused to GalR1 carboxy tail; challenged with forskolin and galanin at EC90;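 active = inhibition above the primary screen's cutoff, the mean inhibition of all screened compounds plus 3 SD, cut at about 13% in these data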;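 note: 0% = forskolin plus galanin and 100% = forskolin alone with DMSO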
HEK-CNG parental: counter-screen for GalR3 antagonists: nonspecific agonists in parental HEK-CNG cells. shares compounds with GalR3 antagonist. activation, % at 3 µM. HEK293-CNG parental cells, cAMP membrane potential fluorescence; normalised: DMSO wells 0%, forskolin wells 100%. 10% of 1,600 active; in the data active = activation above about 1.3%
* = called active by the depositor. Shown are actives, neighbours in structure and some others; about 3.1% of the full set was active somewhere.

How did COc1ccc2[nH]c(=O)c(CNc3ccc(C)cc3C)cc2c1 do in these assays?
GalR3 antagonist: 14*; OX1R antag-1: 46; GPR7 antag: -15; OX1R antag-2: -25; CHO parental Ca: 1; GalR3 antag conf: 5; HEK-CNG parental: 0

What do the screens show for `O=C(Nc1ccn(Cc2ccccc2F)n1)c1ccc(COc2ccc(Br)cc2)cc1`?
GalR3 antagonist: 97*; OX1R antag-1: 26; GPR7 antag: -5; OX1R antag-2: 33; CHO parental Ca: 11; GalR3 antag conf: 106*; HEK-CNG parental: 0

How did N#CCc1ccc(NC(=O)c2ccc(CN3CCc4ccccc4C3)cc2)cc1 do in these assays?
GalR3 antagonist: 30*; OX1R antag-1: -1; GPR7 antag: 15; OX1R antag-2: -6; CHO parental Ca: -4; GalR3 antag conf: 105*; HEK-CNG parental: 0

Results for COc1ccc(C(c2nnnn2C2CCCC2)N2CCC(C)CC2)c(OC)c1 (stereo unspecified) ?
GalR3 antagonist: -3; OX1R antag-1: 2; GPR7 antag: 4; OX1R antag-2: -22; CHO parental Ca: -15

What do the screens show for `COc1cc(CN(C)CC(=O)c2[nH]c(C)c(C(C)=O)c2C)ccc1OC(F)F`?
GalR3 antagonist: 19*; OX1R antag-1: 25; GPR7 antag: 12; OX1R antag-2: -4; CHO parental Ca: -2; GalR3 antag conf: 12; HEK-CNG parental: 0

Results for CCCc1cc(=O)[nH]c(SCC(=O)c2c[nH]c3ccccc23)n1 ?
GalR3 antagonist: -2; OX1R antag-1: 18; GPR7 antag: -5; OX1R antag-2: 22; CHO parental Ca: -7

How did COc1cc(CCC(=O)OCC(=O)Nc2sccc2C(N)=O)cc(OC)c1OC do in these assays?
GalR3 antagonist: 93*; GalR3 antag conf: 102*; HEK-CNG parental: -1

How did CC(C)CC(=O)Nc1ccc(C(=O)COC(=O)CN2C(=O)NC3(CCCCC3C)C2=O)cc1 (stereo unspecified) do in these assays?
GalR3 antagonist: -2

Results for Cn1c(=O)c(NC2CCCCC2)c2c3c(cccc31)C(=O)c1ccccc1-2 ?
GalR3 antagonist: -8; GPR7 antag: -3

Results for OCc1ccccc1O[C@@H]1O[C@H](CO)[C@@H](O)[C@H](O)[C@H]1O ?
GalR3 antagonist: -4; OX1R antag-1: 5; GPR7 antag: 3; OX1R antag-2: -11; CHO parental Ca: -11

Results for COc1ccc(Cl)cc1NC(=O)CCCn1c(=O)c2cccn2c2cccnc21 ?
GalR3 antagonist: -3

How did COc1ccc(C2=Nn3c(nnc3-c3ccccc3C(F)(F)F)SC2)cc1OC1CCOC1 (stereo unspecified) do in these assays?
GalR3 antagonist: 15*; OX1R antag-1: 10; OX1R antag-2: -20; CHO parental Ca: -24; GalR3 antag conf: 17*; HEK-CNG parental: 0

How did Cc1ccc(C(=O)NC2CCCc3c2cnn3-c2ccc(F)cc2F)cn1 (stereo unspecified) do in these assays?
GalR3 antagonist: 97*; OX1R antag-1: 6; GPR7 antag: 5; OX1R antag-2: 12; CHO parental Ca: 38*; GalR3 antag conf: 110*; HEK-CNG parental: 0

Results for CCC(=O)Nc1nc(CC(=O)Nc2ccccc2OC)cs1 ?
GalR3 antagonist: -3; OX1R antag-1: 15; GPR7 antag: -7; OX1R antag-2: -9; CHO parental Ca: -2

Results for O=C(O)/C=C/C(=O)c1ccc2c(c1)CCc1ccccc1-2 ?
GalR3 antagonist: 25*; OX1R antag-1: 39; OX1R antag-2: -13; CHO parental Ca: 3; GalR3 antag conf: 16*; HEK-CNG parental: 1

What do the screens show for `O=C(NC1(C(=O)NC2CCCCC2)CCCCC1)c1ccccn1`?
GalR3 antagonist: -2; OX1R antag-1: 13; GPR7 antag: -1; OX1R antag-2: -17; CHO parental Ca: -10
